For data set [1], the system named is Hepacivirus hominis. Description: Inhibition of HCV […] by quantitative RT-PCR. The method, boiled down: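 HCV replicon cells, 1×10^4 per well, were plated and the next day exposed to serially diluted compounds in DMEM with 2% FBS and 0.5% DMSO at 37 °C. Total RNA was extracted and HCV RNA copy number was measured by quantitative RT-PCR. Five replicates per point; MIC reported.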

Data set [2] in a line: Antioxidant activity against peroxynitrite-induced tyrosine nitration after 15 mins by HPLC. It counts as functional. The method, boiled down: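 Tyrosine (100 μM) was reacted with equimolar peroxynitrite and increasing compound concentrations (0–300 μM) in 100 mM phosphate buffer pH 7.4 at 37 °C for 15 min. 3-Nitrotyrosine formation was measured by reverse-phase C18 HPLC using a methanol/water/HCl and acetonitrile/water/HCl mobile phase. IC50 reported.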

Data set [3] relates to Measles virus (SSPE virus). Description: Antiviral activity against measles virus infected in hamster brain assessed as inhibition of subacute sclerosing panencephalitis dosed intracranially by HPLC.
Data set [4] has as its system Radical scavenging activity. Description: Antioxidant activity against DPPH radical scavenging activity after 30 mins by ELISA. The class given is functional. Set-up: concentration or dose not given beside the values. The method, boiled down:
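DPPH radical scavenging. Compounds were dissolved in DMSO and serially diluted, 0.0–100 μM/ml. 10 µl was added to 90 µl of 100 µM DPPH in methanol and incubated 30 min at 37 °C in the dark. Decrease in absorbance was read at 515 nm. % reduction = [(A_B − A_A)/A_B] × 100, against a DMSO/DPPH blank. Triplicate.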

Data set [5] concerns MC-38. Description: Growth inhibition of mouse Colon 38 cells after 72 hrs by sulforhodamine B assay relative to etoposide. It counts as functional. The method, boiled down:
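Exponentially growing cells were seeded on day 0. Graded drug concentrations were added on day 1, followed by 72 h at 37 °C. Cell number was estimated by SRB assay, with a separate day-1 count. GI50 is the concentration giving a 50% reduction in net protein increase versus control.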
A general note: Sulforhodamine B stains cellular protein and so reports cell mass.

The test system of data set [6] is Mus musculus. The data set is described as follows: Toxicity in mouse Colon 38 cells xenografted C57BL/6 mouse assessed as mortality at 3 mg/kg, iv administered as a single dose. The following applies: in vivo. The arrangement: dose 3 mg/kg, route intravenous. It counts as organism-based, MC-38.
For data set [7], the target named is DNA topoisomerase 2-alpha (Mus musculus) (UniProt Q01320). Description: Inhibition of mouse DNA topoisomerase 2 assessed as relaxation of supercoiled pBR322 plasmid DNA after 1 hr by electrophoresis relative to etoposide. In short, it runs like this:
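Topoisomerase II was purified from P388 cells. 0.125 μg supercoiled pBR-322 DNA was incubated with 1 unit of enzyme at 30 °C for 1 h in 50 mM Tris–HCl pH 8.0, 100 mM KCl, 10 mM MgCl2, 0.5 mM DTT, 1 mM ATP and 30 μg/ml BSA. Products were resolved on 0.7% agarose in TBE and stained with ethidium bromide.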

Data set [8] concerns Mus musculus. Description: Toxicity in mouse Colon 38 cells xenografted C57BL/6 mouse assessed as body weight change at 3 mg/kg, iv administered as a single dose. The class given is organism-based, MC-38. The arrangement: dose 3 mg/kg, route intravenous. As to conditions: in vivo. In short, it runs like this:
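Female C57BL/6 mice, 6 weeks old, had about 30 mg of Colon 38 tumour tissue implanted s.c. in the flank. When tumours reached about 300 mm³ on day 1, mice were randomised into control and treatment groups (n = 5 each). Compound in 5% glucose was given once on day 1 by tail-vein i.v. injection; controls received 5% glucose. Body weight was tracked over subsequent days.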

In data set [9] the test system is MC-38. The data set is described as follows: Antitumor activity against mouse Colon 38 cells xenografted in C57BL/6 mouse assessed as tumor volume at 3 mg/kg, iv administered as a single dose. Set-up: dose 3 mg/kg. It counts as functional, organism-based. The method, boiled down:
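Female C57BL/6 mice, 6 weeks old, were inoculated s.c. in the flank with about 30 mg Colon 38 tumor tissue. When tumors reached approximately 300 mm³ (day 1), mice were randomized, n = 5 per group. Compound in 5% glucose was given as a single i.v. tail-vein dose on day 1; controls received 5% glucose. Tumor volume = ([…])/2; body weight also recorded.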

Usually IC50 stands for the concentration that gives 50% inhibition.

Values after ≈ are worked out from the molar mass of the structure shown. Active and inactive are the calls of the source. The calls are words filed in the database; no cut-off is given here.

Chain of DNA topoisomerase 2-alpha (Mus musculus) (Q01320 whole entry): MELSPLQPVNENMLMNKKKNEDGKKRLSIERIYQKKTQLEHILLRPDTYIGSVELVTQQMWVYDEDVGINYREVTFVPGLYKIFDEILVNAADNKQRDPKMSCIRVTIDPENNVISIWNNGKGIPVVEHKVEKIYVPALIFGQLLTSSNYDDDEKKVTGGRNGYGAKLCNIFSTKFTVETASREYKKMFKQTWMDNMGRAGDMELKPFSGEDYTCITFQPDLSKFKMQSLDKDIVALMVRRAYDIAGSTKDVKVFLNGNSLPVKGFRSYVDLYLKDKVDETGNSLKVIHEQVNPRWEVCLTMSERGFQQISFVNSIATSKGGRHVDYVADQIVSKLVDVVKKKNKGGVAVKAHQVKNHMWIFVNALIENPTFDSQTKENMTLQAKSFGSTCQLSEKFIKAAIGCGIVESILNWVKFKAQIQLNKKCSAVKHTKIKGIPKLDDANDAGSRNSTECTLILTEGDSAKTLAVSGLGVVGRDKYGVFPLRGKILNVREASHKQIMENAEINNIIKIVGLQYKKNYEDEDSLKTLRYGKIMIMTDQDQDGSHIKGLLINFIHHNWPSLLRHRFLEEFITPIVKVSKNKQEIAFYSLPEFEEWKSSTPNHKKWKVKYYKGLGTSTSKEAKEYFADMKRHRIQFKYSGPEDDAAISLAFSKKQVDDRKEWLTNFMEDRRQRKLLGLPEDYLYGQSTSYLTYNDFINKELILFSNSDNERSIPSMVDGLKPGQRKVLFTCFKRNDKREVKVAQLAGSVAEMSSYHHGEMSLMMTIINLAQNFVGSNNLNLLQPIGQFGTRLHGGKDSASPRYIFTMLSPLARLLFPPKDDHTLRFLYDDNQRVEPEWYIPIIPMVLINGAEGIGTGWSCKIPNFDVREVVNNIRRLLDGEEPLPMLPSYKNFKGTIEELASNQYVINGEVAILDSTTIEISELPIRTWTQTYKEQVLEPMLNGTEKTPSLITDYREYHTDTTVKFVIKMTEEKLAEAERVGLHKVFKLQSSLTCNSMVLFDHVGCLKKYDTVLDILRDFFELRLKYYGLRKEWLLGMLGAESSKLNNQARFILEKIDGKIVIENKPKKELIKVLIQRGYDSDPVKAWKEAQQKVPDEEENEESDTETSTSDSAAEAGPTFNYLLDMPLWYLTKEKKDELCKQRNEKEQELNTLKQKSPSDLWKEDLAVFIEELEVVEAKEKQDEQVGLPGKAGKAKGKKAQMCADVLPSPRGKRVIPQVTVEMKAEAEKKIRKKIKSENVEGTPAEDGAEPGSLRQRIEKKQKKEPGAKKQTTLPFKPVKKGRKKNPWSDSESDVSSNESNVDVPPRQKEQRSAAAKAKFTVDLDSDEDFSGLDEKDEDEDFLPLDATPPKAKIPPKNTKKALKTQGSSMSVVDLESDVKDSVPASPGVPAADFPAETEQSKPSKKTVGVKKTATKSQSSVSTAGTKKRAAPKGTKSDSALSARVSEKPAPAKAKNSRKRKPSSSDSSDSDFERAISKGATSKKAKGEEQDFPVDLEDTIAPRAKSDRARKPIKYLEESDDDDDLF

As to `CN(C)/C=C/C(=O)c1nn(-c2ccccc2)cc1C(=O)c1ccccc1`, the MIC was 0.32 µg/mL (≈ 0.926 µM) in [1] and 4 µg/mL (≈ 11.6 µM) in data set [3]. For the same compound, the half-inhibitory concentration (IC50) in [2] is 44 µM. The Activity in [4] was 94.5%; in data set [6], “Non-toxic”; in data set [8], “Non-toxic”. The compound also showed a RatioGI50 in [5] of 136.4. Further, in data set [7], the Ratio was determined as 136. Also, the outcome in data set [9] was Active.

For the compound `CC(=O)c1nn(-c2ccc([N+](=O)[O-])cc2)cc1C(=O)c1ccccc1`, the results for the MIC in data set [1] and in [3] were 0.144 µg/mL (≈ 0.429 µM) and 3.09 µg/mL (≈ 9.21 µM), respectively. In [2], this compound showed a half-inhibitory concentration (IC50) of 31.5 µM. Also, the Activity in data set [4] is 98.2%; in data set [6], “Non-toxic”; in [8], “Non-toxic”. In data set [5], this compound yielded a RatioGI50 of 260.9. The Ratio in data set [7] was 261. Besides, the result in [9] was Active.

Take `CC(=O)c1nn(-c2ccc(C)cc2)cc1C(=O)c1ccccc1`: the MIC in [1] came to 0.159 µg/mL (≈ 0.522 µM); in data set [3] it was 3.42 µg/mL (≈ 11.3 µM). Also, the IC50 in [2] amounted to 37.8 µM. In addition, the Activity was 95.8% in data set [4], “Non-toxic” in [6] and “Non-toxic” in data set [8]. Moreover, in [5], the RatioGI50 worked out at 188.7. In addition, in [7], the Ratio was determined as 189. For the same compound, the outcome in data set [9] was Active.

For the compound `CC(=O)c1nn(-c2ccccc2)cc1C(=O)c1nn(-c2ccccc2)cc1C(=O)c1nn(-c2ccc(Cl)cc2)cc1C(=O)c1ccccc1`, the MIC in [1] stood at 0.151 µg/mL (≈ 0.227 µM); in [3] it was 3.2 µg/mL (≈ 4.81 µM). Besides, the midpoint of inhibition in data set [2], the IC50, lay at 35.1 µM. In addition, the Activity was 96.1% in [4], “Non-toxic” in data set [6] and “Non-toxic” in [8]. In [5], this compound came in with a RatioGI50 of 196.1. Further, the Ratio in data set [7] came to 196. For the same compound, the result in data set [9] was Active.

With `CC(=O)c1nn(-c2ccccc2)cc1C(=O)c1nn(-c2ccc(C)cc2)cc1C(=O)c1ccccc1`, the MIC in data set [1] was determined as 0.322 µg/mL (≈ 0.679 µM); in data set [3] it was 4.12 µg/mL (≈ 8.68 µM). The same compound yielded an IC50 in data set [2] of 44.1 µM. Also, the Activity was 94% in data set [4], “Non-toxic” in data set [6] and “Non-toxic” in data set [8]. The RatioGI50 in data set [5] came out at 38.46. For the same compound, the Ratio in [7] came to 38.4. Moreover, in data set [9], the result was Active.

`Cc1c(C)c2c(c(C)c1O)CCC(C)(C(=O)O)O2` (centres undefined) [TROLOX] came in with an IC50 in data set [2] of 58.4 µM.

On to `CC(=O)c1nn(-c2ccc(Cl)cc2)cc1C(=O)c1ccccc1`, for which the MIC came to 0.161 µg/mL (≈ 0.496 µM) in [1] and 3.52 µg/mL (≈ 10.8 µM) in data set [3]. Also, the IC50 in data set [2] amounted to 38.1 µM. In addition, the Activity in data set [4] amounted to 95.5%. The RatioGI50 in data set [5] stood at 178.6. In addition, in [7], the Ratio worked out at 178.

`Cc1ccc(-n2cc(C(=O)c3ccccc3)c(C(=O)c3cn(-c4ccccc4)nc3C(=O)/C=C/N(C)C)n2)cc1`: the MIC in data set [1] amounted to 0.181 µg/mL (≈ 0.342 µM); in [3], 3.82 µg/mL (≈ 7.21 µM). Moreover, the midpoint of inhibition in data set [2], the IC50, lay at 42.2 µM. For the same compound, the Activity in [4] is 94.9%; in data set [6], “Non-toxic”; in [8], “Non-toxic”. The compound further displayed a RatioGI50 in data set [5] of 150. Also, in [7], the Ratio stood at 150. In [9], the result was Active.

Consider `Cc1ccc(-n2cc(C(=O)c3ccccc3)c(C(=O)/C=C/N(C)C)n2)cc1`, for which the MIC in [1] amounted to 0.15 µg/mL (≈ 0.417 µM); in data set [3], 3.18 µg/mL (≈ 8.84 µM). For the same compound, half-maximal inhibition in data set [2] (IC50) was put at 34.2 µM. For the same compound, the values for the Activity in data set [4], in data set [6] and in data set [8] were 96.6%, “Non-toxic” and “Non-toxic”, respectively. In data set [5], this compound yielded a RatioGI50 of 260.4. Also, the Ratio in data set [7] was 260. The outcome in data set [9] was Active.

Consider `CC(=O)c1nn(-c2ccccc2)cc1C(=O)c1ccccc1`, for which the MIC in data set [1] stood at 0.162 µg/mL (≈ 0.558 µM); in data set [3] it was 3.62 µg/mL (≈ 12.5 µM). In data set [2], the IC50 was 39.5 µM. For the same compound, the Activity in [4] is 95.2%; in data set [6] it was “Non-toxic”; in [8], “Non-toxic”. For the same compound, in data set [5], the RatioGI50 is listed as 168.5. The Ratio in [7] came out at 168. In addition, in data set [9], the result was Active.

As to `CC(=O)c1nn(-c2ccccc2)cc1C(=O)c1nn(-c2ccc(Cl)cc2)cc1C(=O)c1ccccc1`, the MIC in data set [1] turned out to be 0.147 µg/mL (≈ 0.297 µM); in [3], 3.11 µg/mL (≈ 6.29 µM). The compound further showed an IC50 in [2] of 32.2 µM. For the same compound, the Activity in data set [4] was 97.7%; in [6], “Non-toxic”; in data set [8], “Non-toxic”. Further, in data set [5], the RatioGI50 is given as 260.9. Also, the Ratio in data set [7] was found to be 261. Moreover, the outcome in data set [9] was Active.

Regarding `CC(=O)c1nn(-c2ccccc2)cc1C(=O)c1nn(-c2ccc([N+](=O)[O-])cc2)cc1C(=O)c1ccccc1`, the MIC in data set [1] amounted to 0.155 µg/mL (≈ 0.307 µM); in [3], 3.22 µg/mL (≈ 6.36 µM). In addition, in data set [2], the IC50 worked out at 36.6 µM. The Activity in data set [4] was 96%; in data set [6], “Non-toxic”; in data set [8], “Non-toxic”. The compound also displayed a RatioGI50 in [5] of 194.8. Besides, the Ratio in data set [7] was 195. Also, the outcome in data set [9] was Active.

As to `CN(C)/C=C/C(=O)c1nn(-c2ccccc2)cc1C(=O)c1nn(-c2ccccc2)cc1C(=O)c1ccccc1`, the MIC turned out to be 0.291 µg/mL (≈ 0.564 µM) in data set [1] and 3.99 µg/mL (≈ 7.74 µM) in data set [3]. This compound also returned an IC50 in data set [2] of 44 µM. For the same compound, the Activity is 94.7% in [4], “Non-toxic” in [6] and “Non-toxic” in data set [8]. This compound registered a RatioGI50 in data set [5] of 142.9. In addition, the Ratio in data set [7] is 143. Besides, the result in data set [9] was Active.

In [4], `O=C1O[C@H]([C@@H](O)CO)C(O)=C1O` showed an Activity of 79%.

Turning to `CN(C)/C=C/C(=O)c1nn(-c2ccccc2)cc1C(=O)c1nn(-c2ccc(Cl)cc2)cc1C(=O)c1ccccc1`, the MIC was found to be 0.323 µg/mL (≈ 0.587 µM) in [1] and 4.15 µg/mL (≈ 7.55 µM) in [3]. The IC50 in data set [2] was 44.6 µM. Besides, the Activity in [4] is 93%; in data set [6], “Non-toxic”; in data set [8], “Non-toxic”. The same compound showed a RatioGI50 in data set [5] of 37.97. In addition, the Ratio in data set [7] was determined as 37.9. In [9], the outcome was Active.

Consider `CC(=O)c1nn(-c2ccccc2)cc1C(=O)c1nn(-c2ccccc2)cc1C(=O)c1nn(-c2ccc(C)cc2)cc1C(=O)c1ccccc1`, for which the values for the MIC in [1] and in data set [3] were 0.149 µg/mL (≈ 0.231 µM) and 3.12 µg/mL (≈ 4.84 µM), respectively. The same compound registered an IC50 in data set [2] of 34 µM. The Activity in data set [4] is 96.9%; in data set [6], “Non-toxic”; in [8], “Non-toxic”. Further, the RatioGI50 in [5] came out at 260.6. Also, the Ratio in data set [7] was found to be 261. Besides, in [9], the result was Active.

On to `CC(=O)c1nn(-c2ccccc2)cc1C(=O)c1nn(-c2ccccc2)cc1C(=O)c1nn(-c2ccccc2)cc1C(=O)c1ccccc1`, for which the MIC is 0.171 µg/mL (≈ 0.271 µM) in [1] and 3.71 µg/mL (≈ 5.89 µM) in data set [3]. The same compound displayed an IC50 in data set [2] of 42.1 µM. Also, the values for the Activity in [4], in data set [6] and in [8] were 95%, “Non-toxic” and “Non-toxic”, respectively. The compound further gave a RatioGI50 in [5] of 150.8. Further, the Ratio in data set [7] stood at 151. In addition, the result in [9] was Active.

Source of the values: ChEMBL document CHEMBL1154840, “New pyrazoles incorporating pyrazolylpyrazole moiety: synthesis, anti-HCV and antitumor activity” (Eur J Med Chem, 2010).
